Experimental data reported in ChEMBL document CHEMBL1123326, “Sequentially labile water-soluble prodrugs of alprazolam” (J Med Chem, 1986).

Columns and labels:
[1] = target: T1, GABA-A receptor; anion channel (Mus musculus) (UniProt Q8BHJ7+P26048+Q8QZW7+P50571+Q9R0Y8+P22723+A2AMW3+P62812+Q9JLF1+P26049+P22933+Q9D6F4+P63080+P27681+P16305); assay: Ex vivo inhibition of [3H]flunitrazepam binding to mouse GABA-A benzodiazepine receptor; type: functional
Outline: (§1)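 Mice dosed iv by tail vein (drugs in 0.9% NaCl, or 2% ethanol for parent; controls given vehicle); decapitated 30 min later (dose-response) or at 1, 3, 10, 30, 60 min (time course). Brain minus cerebellum homogenized in 50 vol 0.05 M Tris pH 7.4, 4 °C; incubated with ~0.77 nM [3H]flunitrazepam final, 30 min, 25 °C; GF/B filtration, scintillation counting. Mean of four measurements.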

[2] = target: T1, GABA-A receptor; anion channel (Mus musculus); assay: Ex vivo displacement of [3H]flunitrazepam from mouse GABA-A benzodiazepine receptor at 10 uM/kg iv dose; type: organism-based; outline: as §1
[3] = Half-life period at 37 degrees C; type: ADME
[4] = target: T1, GABA-A receptor; anion channel (Mus musculus); assay: Ex vivo displacement of [3H]flunitrazepam from mouse GABA-A benzodiazepine receptor at 30 uM/kg iv dose (Range 5-10%); type: organism-based; outline: as §1
[5] = target: T1, GABA-A receptor; anion channel (Mus musculus); assay: Ex vivo displacement of [3H]flunitrazepam from mouse GABA-A benzodiazepine receptor at 3 uM/kg iv dose; type: organism-based; outline: as §1
[6] = target: T1, GABA-A receptor; anion channel (Mus musculus); assay: Ex vivo displacement of [3H]flunitrazepam from mouse GABA-A benzodiazepine receptor at 1 uM/kg iv dose; type: organism-based; outline: as §1

`Cc1nnc2n1-c1ccc(Cl)cc1C(c1ccccc1)=NC2` showed an ED50 [1] of 2.9 µmol/kg.
`Cc1nnc(CNC(=O)C(N)CC(C)C)n1-c1ccc(Cl)cc1C(=O)c1ccccc1` (configuration not stated) gave an ED50 [1] of 6 µmol/kg, a Control [2] of 25% and a half-life [3] of 1 h. For the same compound, the Control [4] was 10%, the Control [5] was 60% and the Control [6] was 82%.
`Cc1nnc(CNC(=O)CCCN)n1-c1ccc(Cl)cc1C(=O)c1ccccc1` gave an ED50 [1] of 320 µmol/kg, a Control [2] of 20% and a Control [4] of 10%. The Control [5] was 51% and the Control [6] was 80%.
For `Cc1nnc(CNC(=O)CN)n1-c1ccc(Cl)cc1C(=O)c1ccccc1`, the ED50 [1] was 9 µmol/kg, the Control [2] was 3% and the half-life [3] was 4.33 h. It also gave a Control [5] of 50% and a Control [6] of 65%.
